Values after ≈ are worked out from the molar mass of the structure shown.
Test system: not listed separately
Test: Toxicity in human A549 cells assessed as reduction in cell viability incubated for 24 hrs by resazurin dye based assay
Details: not given
Method in brief: (§1)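 Toxicity tested in the nucleated lines A549 and BEAS-2B to give EC50 values. Selectivity index is EC50 against the mammalian line divided by the MIC against a given fungal strain.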
For CCCCC(O)(Cn1cncn1)c1ccc(Cl)cc1Cl (configuration not stated) [HEXACONAZOLE], the EC50 at 24 h was > 31.3 µg/mL.

Test system: Candida albicans
Test: Antifungal activity against ITC and FLC-resistant Candida albicans ATCC MYA-1003 incubated for 48 hrs by modified CLSI M27-A3 protocol based method
Format: functional
Details: ATCC MYA-1003, 48 h
Method in brief: (§2)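 Because these Candida strains show trailing growth, MIC-2 was read, meaning 50% growth inhibition. Caspofungin and voriconazole were tested here; other controls came from earlier work.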
For CCCCC(O)(Cn1cncn1)c1ccc(Cl)cc1Cl (configuration not stated) [HEXACONAZOLE], the MIC50 was 3.1 µM (≈ 0.974 µg/mL).

Test system: not listed separately
Test: Selectivity index, ratio of EC50 for toxicity in human BEAS2B cells to MIC50 for antifungal activity against ITC and FLC-resistant Candida albicans ATCC 1237
Format: cell-based
Details: BEAS-2B cells, read-out: Selectivity Index
Method in brief: (§3)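 Selectivity index is the EC50 against the mammalian line (A549 or BEAS-2B) divided by the MIC against the given fungal strain.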
Molecule CCCCC(O)(Cn1cncn1)c1ccc(Cl)cc1Cl (configuration not stated) [HEXACONAZOLE] has a selectivity ratio of 4.

Test system: not listed separately
Test: Hemolytic activity in mouse erythrocytes assessed as hemolysis level at 31.3 ug/ml incubated for 1 hr at 37 degC
Format: ADME, cell-based, Erythrocyte
Details: read-out: Activity
Method in brief: (§4)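 Mouse erythrocytes incubated 1 h at 37 °C with test agents over 1.95 to 125 µg/mL. Percent lysis is read for each concentration.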
In the case of CCCCC(O)(Cn1cncn1)c1ccc(Cl)cc1Cl (configuration not stated) [HEXACONAZOLE], the hemolysis at 1 h, 31.3 ug/ml is reported as 0%.

Test system: Nakaseomyces glabratus
Test: Antifungal activity against Candida glabrata ATCC 2001 incubated for 48 hrs by modified CLSI M27-A3 protocol based method
Format: functional
Details: ATCC 2001, 48 h
In the case of CCCCC(O)(Cn1cncn1)c1ccc(Cl)cc1Cl (configuration not stated) [HEXACONAZOLE], the MIC50 is reported as 12.4 µM (≈ 3.9 µg/mL).

Test system: not listed separately
Test: Selectivity index, ratio of EC50 for toxicity in human BEAS2B cells to MIC50 for antifungal activity against ITC and FLC-susceptible Candida albicans ATCC MYA-2310
Format: cell-based
Details: BEAS-2B cells, read-out: Selectivity Index
Method in brief: (§5)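 Ratio of the compound's EC50 against BEAS-2B cells to its MIC against the named C. albicans strain. […] For C. albicans strains other than ATCC 10231, trailing growth meant MIC-2 was taken, meaning 50% growth inhibition.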
For CCCCC(O)(Cn1cncn1)c1ccc(Cl)cc1Cl (configuration not stated) [HEXACONAZOLE], the selectivity ratio was 16.

Test system: not listed separately
Test: Selectivity index, ratio of EC50 for toxicity in human BEAS2B cells to MIC50 for antifungal activity against ITC and FLC-resistant Candida albicans ATCC MYA-1003
Format: cell-based
Details: BEAS-2B cells, read-out: Selectivity Index
Method in brief: as §3
With CCCCC(O)(Cn1cncn1)c1ccc(Cl)cc1Cl (configuration not stated) [HEXACONAZOLE] the selectivity ratio was 32.

Test system: Candida parapsilosis
Test: Antifungal activity against Candida parapsilosis ATCC 22019 incubated for 48 hrs by modified CLSI M27-A3 protocol based method
Format: functional
Details: Lodderomyces parapsilosis, ATCC 22019, 48 h; read-out: MIC100
Method in brief: (§6)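 For C. albicans ATCC 10231, C. krusei ATCC 6258 and C. parapsilosis ATCC 22019, MIC-0 was read, meaning complete growth inhibition. For azole controls, MIC-2 (50% growth inhibition) was reported instead. Caspofungin and voriconazole were tested here; other controls came from earlier work.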
In the case of CCCCC(O)(Cn1cncn1)c1ccc(Cl)cc1Cl (configuration not stated) [HEXACONAZOLE], the MIC is reported as < 0.1 µM.

Test system: not listed separately
Test: Selectivity index, ratio of EC50 for toxicity in human A549 cells to MIC50 for antifungal activity against ITC and FLC-resistant Candida albicans ATCC MYA-90819
Format: cell-based
Details: read-out: Selectivity Index
Method in brief: as §3
CCCCC(O)(Cn1cncn1)c1ccc(Cl)cc1Cl (configuration not stated) [HEXACONAZOLE] showed a selectivity ratio of 16.

Test system: not listed separately
Test: Selectivity index, ratio of EC50 for toxicity in human BEAS2B cells to MIC50 for antifungal activity against ITC and FLC-susceptible Candida albicans ATCC MYA-2876
Format: cell-based
Details: BEAS-2B cells, read-out: Selectivity Index
Method in brief: as §5
For CCCCC(O)(Cn1cncn1)c1ccc(Cl)cc1Cl (configuration not stated) [HEXACONAZOLE], the selectivity ratio was 16.

Test system: not listed separately
Test: Hemolytic activity in mouse erythrocytes assessed as hemolysis level at 1.95 ug/ml incubated for 1 hr at 37 degC
Format: ADME, cell-based, Erythrocyte
Details: read-out: Activity
Method in brief: as §4
Molecule CCCCC(O)(Cn1cncn1)c1ccc(Cl)cc1Cl (configuration not stated) [HEXACONAZOLE] has a hemolysis at 1 h, 1.95 ug/ml of 0%.

Test system: not listed separately
Test: in vitro
Details: mouse, mouse erythrocytes
CCCCC(O)(Cn1cncn1)c1ccc(Cl)cc1Cl (configuration not stated) [HEXACONAZOLE] showed a hemolysis at 1 h, 62.5 ug/ml of 59%.

Test system: Candida albicans
Test: Antifungal activity against ITC and FLC-susceptible Candida albicans ATCC MYA-2310 incubated for 48 hrs by modified CLSI M27-A3 protocol based method
Format: functional
Details: ATCC MYA-2310, 48 h
Work on CCCCC(O)(Cn1cncn1)c1ccc(Cl)cc1Cl (configuration not stated) [HEXACONAZOLE] yielded an MIC50 of 6.2 µM (≈ 1.95 µg/mL).

Test system: Aspergillus nidulans
Test: Antifungal activity against Aspergillus nidulans ATCC 38163 incubated for 48 hrs by CLSI M38-A2 protocol based method
Format: functional
Details: ATCC 38163, 48 h, read-out: MIC100
Molecule CCCCC(O)(Cn1cncn1)c1ccc(Cl)cc1Cl (configuration not stated) [HEXACONAZOLE] has an MIC of 0.76 µM (≈ 0.239 µg/mL).

Test system: not listed separately
Test: Selectivity index, ratio of EC50 for toxicity in human A549 cells to MIC50 for antifungal activity against ITC and FLC-resistant Candida albicans ATCC MYA-1003
Format: cell-based
Details: read-out: Selectivity Index
Method in brief: as §3
In the case of CCCCC(O)(Cn1cncn1)c1ccc(Cl)cc1Cl (configuration not stated) [HEXACONAZOLE], the selectivity ratio is reported as 32.

Test system: not listed separately
Test: Selectivity index, ratio of EC50 for toxicity in human BEAS2B cells to MIC100 for antifungal activity against Candida albicans ATCC 10231
Format: cell-based
Details: BEAS-2B cells, read-out: Selectivity Index
Method in brief: as §3
For CCCCC(O)(Cn1cncn1)c1ccc(Cl)cc1Cl (configuration not stated) [HEXACONAZOLE], the selectivity ratio was 130.

Test system: not listed separately
Test: Selectivity index, ratio of EC50 for toxicity in human BEAS2B cells to MIC50 for antifungal activity against Candida glabrata ATCC 2001
Format: cell-based
Details: BEAS-2B cells, read-out: Selectivity Index
Method in brief: as §3
Molecule CCCCC(O)(Cn1cncn1)c1ccc(Cl)cc1Cl (configuration not stated) [HEXACONAZOLE] has a selectivity ratio of 8.

Test system: not listed separately
Test: Hemolytic activity in mouse erythrocytes assessed as hemolysis level at 3.9 ug/ml incubated for 1 hr at 37 degC
Format: ADME, cell-based, Erythrocyte
Details: read-out: Activity
Method in brief: as §4
With CCCCC(O)(Cn1cncn1)c1ccc(Cl)cc1Cl (configuration not stated) [HEXACONAZOLE] the hemolysis at 1 h, 3.9 ug/ml was 0%.

Test system: not listed separately
Test: Selectivity index, ratio of […] for toxicity in human A549 cells to MIC50 for antifungal activity against Aspergillus nidulans ATCC 38163
Format: cell-based
Details: read-out: Selectivity Index
CCCCC(O)(Cn1cncn1)c1ccc(Cl)cc1Cl (configuration not stated) [HEXACONAZOLE] showed a selectivity ratio of 130.

Test system: Candida albicans
Test: Antifungal activity against ITC and FLC-susceptible Candida albicans ATCC MYA-2876 incubated for 48 hrs by modified CLSI M27-A3 protocol based method
Format: functional
Details: ATCC MYA-2876, 48 h
Method in brief: as §2
With CCCCC(O)(Cn1cncn1)c1ccc(Cl)cc1Cl (configuration not stated) [HEXACONAZOLE] the MIC50 was 6.2 µM (≈ 1.95 µg/mL).

Test system: Candida albicans
Test: Antifungal activity against Candida albicans ATCC 64124 incubated for 48 hrs by modified CLSI M27-A3 protocol based method
Format: functional
Details: ATCC 64124, 48 h
Work on CCCCC(O)(Cn1cncn1)c1ccc(Cl)cc1Cl (configuration not stated) [HEXACONAZOLE] yielded an MIC50 of 12.4 µM (≈ 3.9 µg/mL).

Test system: not listed separately
Test: Hemolytic activity in mouse erythrocytes assessed as hemolysis level at 7.8 ug/ml incubated for 1 hr at 37 degC
Format: ADME, cell-based, Erythrocyte
Details: read-out: Activity
Method in brief: as §4
For CCCCC(O)(Cn1cncn1)c1ccc(Cl)cc1Cl (configuration not stated) [HEXACONAZOLE], the hemolysis at 1 h, 7.8 ug/ml was 0%.

Test system: not listed separately
Test: Selectivity index, ratio of […] for toxicity in human BEAS2B cells to MIC50 for antifungal activity against Aspergillus flavus ATCC MYA-3631
Format: cell-based
Details: BEAS-2B cells, read-out: Selectivity Index
Molecule CCCCC(O)(Cn1cncn1)c1ccc(Cl)cc1Cl (configuration not stated) [HEXACONAZOLE] has a selectivity ratio of 8.

Test system: not listed separately
Test: Selectivity index, ratio of EC50 for toxicity in human BEAS2B cells to MIC50 for antifungal activity against Candida albicans ATCC 64124
Format: cell-based
Details: BEAS-2B cells, read-out: Selectivity Index
Method in brief: as §3
In the case of CCCCC(O)(Cn1cncn1)c1ccc(Cl)cc1Cl (configuration not stated) [HEXACONAZOLE], the selectivity ratio is reported as 8.

Test system: not listed separately
Test: Selectivity index, ratio of EC50 for toxicity in human A549 cells to MIC for antifungal activity against Candida parapsilosis ATCC 22019
Details: not given
CCCCC(O)(Cn1cncn1)c1ccc(Cl)cc1Cl (configuration not stated) [HEXACONAZOLE] showed a selectivity ratio of 1040.

Test system: not listed separately
Test: Selectivity index, ratio of EC50 for toxicity in human A549 cells to MIC50 for antifungal activity against ITC and FLC-resistant Candida albicans ATCC 1237
Format: cell-based
Details: read-out: Selectivity Index
Method in brief: as §3
In the case of CCCCC(O)(Cn1cncn1)c1ccc(Cl)cc1Cl (configuration not stated) [HEXACONAZOLE], the selectivity ratio is reported as 4.

Test system: not listed separately
Test: Selectivity index, ratio of EC50 for toxicity in human A549 cells to MIC50 for antifungal activity against Candida krusei ATCC 6258
Details: not given
In the case of CCCCC(O)(Cn1cncn1)c1ccc(Cl)cc1Cl (configuration not stated) [HEXACONAZOLE], the selectivity ratio is reported as 522.

Test system: not listed separately
Test: Selectivity index, ratio of EC50 for toxicity in human A549 cells to MIC50 for antifungal activity against ITC and FLC-susceptible Candida albicans ATCC MYA-2876
Format: cell-based
Details: read-out: Selectivity Index
Method in brief: as §3
With CCCCC(O)(Cn1cncn1)c1ccc(Cl)cc1Cl (configuration not stated) [HEXACONAZOLE] the selectivity ratio was 16.

Test system: not listed separately
Test: Selectivity index, ratio of EC50 for toxicity in human BEAS2B cells to MIC50 for antifungal activity against Candida krusei ATCC 6258
Details: BEAS-2B cells
Molecule CCCCC(O)(Cn1cncn1)c1ccc(Cl)cc1Cl (configuration not stated) [HEXACONAZOLE] has a selectivity ratio of 522.

Test system: not listed separately
Test: Toxicity in human BEAS2B cells assessed as reduction in cell viability incubated for 24 hrs by resazurin dye based assay
Details: BEAS-2B cells
Method in brief: as §1
For CCCCC(O)(Cn1cncn1)c1ccc(Cl)cc1Cl (configuration not stated) [HEXACONAZOLE], the EC50 at 24 h was > 31.3 µg/mL.

Test system: Pichia kudriavzevii
Test: Antifungal activity against Candida krusei ATCC 6258 incubated for 48 hrs by modified CLSI M27-A3 protocol based method
Format: functional
Details: ATCC 6258, 48 h, read-out: MIC100
Method in brief: as §6
With CCCCC(O)(Cn1cncn1)c1ccc(Cl)cc1Cl (configuration not stated) [HEXACONAZOLE] the MIC was 0.19 µM (≈ 0.0597 µg/mL).

Test system: not listed separately
Test: Selectivity index, ratio of EC50 for toxicity in human A549 cells to MIC50 for antifungal activity against Candida albicans ATCC 64124
Format: cell-based
Details: read-out: Selectivity Index
Method in brief: as §3
CCCCC(O)(Cn1cncn1)c1ccc(Cl)cc1Cl (configuration not stated) [HEXACONAZOLE] gave a selectivity ratio of 8.
